The values below come from ChEMBL document CHEMBL1124765, “Synthesis and biological properties of novel phosphotriesters: a new approach to the introduction of biologically active nucleotides into cells” (J Med Chem, 1990).

Structures are written as SMILES. Converted amounts (≈) assume the structure as drawn. “And” between values parts separate entries of the source, which are not always exact repeats. Equal entries are not always repeated.

The species entered for data set [1] is Mus musculus. The data set is described as follows: Mean time survival (MTS) of the mice at the end of 28 or 49 days. The data set is classed as functional. An outline of the steps: (§1)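 Inocula were TK⁻ HSV-1 at 10⁶ CCID50/0.05 mL or HSV-1 KOS at 10^4.7 PFU/0.05 mL. Test formulations in DMSO were applied topically four times daily for 5 days, starting at infection. Skin lesions, hind-leg paralysis and death were recorded daily for 28 (KOS) or 49 (TK⁻) days, with five mice per group.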

Data set [2] deals with Mus musculus. Nature of the data set: Topical treatment of intracutaneous TK- herpes simplex virus type 1 of strain VMW 1837 infection of Nu/nu mice for mean day of appearance of skin lesions and/or paralysis of the hind legs at 0.3% concentration (v/v in DMSO). It is filed as functional. An outline of the steps:
as §1

Data set [3] concerns Mus musculus. Nature of the data set: Topical treatment of intracutaneous TK- herpes simplex virus type 1 of strain VMW 1837 infection of Nu/nu mice for mean day of appearance of skin lesions and/or paralysis of the hind legs at 1% concentration (v/v in DMSO). It is filed as functional. An outline of the steps: as §1
Data set [4] relates to Mus musculus. The data set is described as follows: Topical treatment of intracutaneous TK- herpes simplex virus type 1 of strain VMW 1837 infection of Nu/nu mice for mean day of appearance of skin lesions and/or paralysis of the hind legs at 3% concentration (v/v in DMSO). It is filed as functional. The procedure, abridged:
as §1

Data set [5] is filed under the species Oryctolagus cuniculus. Nature of the data set: Evaluated for the minimum cytotoxic concentration (MCC) upon preincubation of rabbit kidney cells. The data set is classed as functional. The procedure, abridged:
(§2)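 Primary rabbit kidney cell cultures were exposed to compounds, some preincubated 24 h at 37 °C in medium with 10% fetal calf serum. The minimum cytotoxic concentration was the level causing a microscopically detectable change in normal cell morphology.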

Data set [6] is filed under the species Oryctolagus cuniculus. Nature of the data set: Evaluated for the minimum cytotoxic concentration (MCC) upon preincubation of rabbit kidney cells in medium containing 10% fetal calf serum at 37 degree Celsius for 24 hr. The data set is classed as functional. The conditions noted are these: Oryctolagus cuniculus, kidney; read-out: MCC. An outline of the steps: as §2

The test system of data set [7] is Vesicular stomatitis virus. The data set is described as follows: Evaluated for the minimum inhibitory concentration (MIC) in primary rabbit kidney (PRK) by 50% upon pre-incubation in medium containing 10% fetal calf serum at 37 degree Centigrade for 24 hr against Vesicular stomatitis virus. The data set is classed as functional. The procedure, abridged:
(§3)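 Compounds were preincubated in medium with 10% fetal calf serum for 24 h at 37 °C before addition to the cells. Confluent primary rabbit kidney monolayers were infected with 100 CCID50 of virus and adsorbed for 1 h. Residual virus was removed and cells were incubated with varying compound concentrations. The endpoint was 50% reduction of cytopathogenicity, read when infected controls reached full CPE.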

Data set [8] relates to Vesicular stomatitis virus. Nature of the data set: Evaluated for the minimum inhibitory concentration (MIC) in primary rabbit kidney (PRK) by 50% against Vesicular stomatitis virus. It is filed as functional. The procedure, abridged: (§4)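 Confluent primary rabbit kidney cell monolayers were infected with 100 CCID50 of virus. After 1 h adsorption, residual virus was removed and cells were incubated with serial compound concentrations. Cytopathogenicity was scored once it reached completion in untreated infected controls. The endpoint was the concentration reducing virus-induced cytopathogenicity by 50%.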

Data set [9] has as its system Vaccinia virus. The data set is described as follows: Evaluated for the minimum inhibitory concentration (MIC) in primary rabbit kidney (PRK) by 50% upon pre-incubation in medium containing 10% fetal calf serum at 37 degree Centigrade for 24 hr against Vaccinia virus. It is filed as functional. The conditions noted are these: Orthopoxvirus vaccinia. An outline of the steps:
as §3

Data set [10] concerns Human alphaherpesvirus 1. The data set is described as follows: Evaluated for the minimum inhibitory concentration (MIC) in primary rabbit kidney (PRK) by 50% upon pre-incubation in medium containing 10% fetal calf serum at 37 degree Centigrade for 24 hr against TK- herpes simplex virus type 1 (TK- HSV-1) with st. It is filed as functional. An outline of the steps: as §3

Data set [11] relates to Vaccinia virus. Nature of the data set: Evaluated for the minimum inhibitory concentration (MIC) in primary rabbit kidney (PRK) by 50% against Vaccinia virus. It is filed as functional. The conditions noted are these: Orthopoxvirus vaccinia. The procedure, abridged:
as §4

Data set [12] has as its system Human alphaherpesvirus 2. Nature of the data set: Evaluated for the minimum inhibitory concentration (MIC) in primary rabbit kidney (PRK) by 50% upon preincubation in medium containing 10% fetal calf serum at 37 degree Celsius for 24 hr against herpes simplex virus type-2 (HSV-2) with strains Ly. It is filed as functional. The procedure, abridged: as §3
The subject of data set [13] is Human alphaherpesvirus 1. The data set is described as follows: Evaluated for the minimum inhibitory concentration (MIC) in primary rabbit kidney (PRK) by 50% against TK- herpes simplex virus type 1 (TK- HSV-1) with strain B2006. It is filed as functional. An outline of the steps: as §4
The test system of data set [14] is Human alphaherpesvirus 1. The data set is described as follows: Evaluated for the minimum inhibitory concentration (MIC) in primary rabbit kidney (PRK) by 50% against TK- herpes simplex virus type 1 (TK- HSV-1) with strain VMW 1837. It is filed as functional. An outline of the steps: as §4
For data set [15], the system named is Human alphaherpesvirus 1. The data set is described as follows: Evaluated for the minimum inhibitory concentration (MIC) in primary rabbit kidney (PRK) by 50% against herpes simplex virus type-1 (HSV-1) with strains KOS. The data set is classed as functional. The procedure, abridged:
(§5)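 Confluent primary rabbit kidney cell cultures infected with 100 CCID50 virus; after 1 h adsorption residual virus removed and cells incubated with varying compound concentrations. Cytopathogenicity scored when complete in infected untreated controls; MIC = concentration reducing virus-induced cytopathogenicity by 50%. Compounds tested as such or after preincubation in medium with 10% fetal calf serum, 24 h, 37 °C.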

The subject of data set [16] is Human alphaherpesvirus 1. Nature of the data set: Evaluated for the minimum inhibitory concentration (MIC) in primary rabbit kidney (PRK) by 50% against herpes simplex virus type-1 (HSV-1) with strains McIntyre. The data set is classed as functional. The procedure, abridged: as §5
Data set [17] deals with Human alphaherpesvirus 1. Nature of the data set: Evaluated for the minimum inhibitory concentration (MIC) in primary rabbit kidney (PRK) by 50% upon preincubation in medium containing 10% fetal calf serum at 37 degree Centigrade for 24 hr against herpes simplex virus type-1 (HSV-1) with strain McI. The data set is classed as functional. The procedure, abridged: as §3
In data set [18] the test system is Human alphaherpesvirus 1. Nature of the data set: Evaluated for the minimum inhibitory concentration (MIC) in primary rabbit kidney (PRK) by 50% upon preincubation in medium containing 10% fetal calf serum at 37 degree Celsius for 24 hr against herpes simplex virus type-1 (HSV-1) with strainF. The data set is classed as functional. The procedure, abridged:
as §3

The subject of data set [19] is Human alphaherpesvirus 1. The data set is described as follows: Evaluated for the minimum inhibitory concentration (MIC) in primary rabbit kidney (PRK) by 50% upon pre-incubation in medium containing 10% fetal calf serum at 37 degree Centigrade for 24 hr against herpes simplex virus type-1 (HSV-1) with strainKOS. The data set is classed as functional. The procedure, abridged:
as §3

Data set [20] has as its system Human alphaherpesvirus 2. Nature of the data set: Evaluated for the minimum inhibitory concentration (MIC) in primary rabbit kidney (PRK) by 50% against herpes simplex virus type-2 (HSV-2) with strains 196. It is filed as functional. The procedure, abridged:
as §5

Data set [21] concerns Human alphaherpesvirus 2. The data set is described as follows: Evaluated for the minimum inhibitory concentration (MIC) in primary rabbit kidney (PRK) by 50% against herpes simplex virus type-2 (HSV-2) with strains G. It is filed as functional. The procedure, abridged:
as §4

The subject of data set [22] is Human alphaherpesvirus 2. Nature of the data set: Evaluated for the minimum inhibitory concentration (MIC) in primary rabbit kidney (PRK) by 50% against herpes simplex virus type-2 (HSV-2) with strains Lyons. It is filed as functional. An outline of the steps: as §5
For data set [23], the system named is Human alphaherpesvirus 2. The data set is described as follows: Evaluated for the minimum inhibitory concentration (MIC) in primary rabbit kidney (PRK) by 50% upon preincubation in medium containing 10% fetal calf serum at 37 degree Centigrade for 24 hr against herpes simplex virus type-2 (HSV-2) with strains 19. It is filed as functional. The procedure, abridged: as §3

Data set [24] has as its system Human alphaherpesvirus 2. The data set is described as follows: Evaluated for the minimum inhibitory concentration (MIC) in primary rabbit kidney (PRK) by 50% upon preincubation in medium containing 10% fetal calf serum at 37 degree Celsius for 24 hr against herpes simplex virus type-2 (HSV-2) with strains G. It is filed as functional. The procedure, abridged:
as §3

Data set [25] concerns Human alphaherpesvirus 1. The data set is described as follows: Evaluated for the minimum inhibitory concentration (MIC) in primary rabbit kidney (PRK) by 50% against herpes simplex virus type-1 (HSV-1) with strains F. It is filed as functional. The procedure, abridged:
as §5

For data set [26], the system named is Human alphaherpesvirus 1. The data set is described as follows: Evaluated for the minimum inhibitory concentration (MIC) in primary rabbit kidney (PRK) by 50% upon preincubation in medium containing 10% fetal calf serum at 37 degree Centigrade for 24 hr against TK- herpes simplex virus type 1 (TK- HSV-1) with st. It is filed as functional. An outline of the steps:
as §3

A short description of data set [27]: pKa value was determined. The data set is classed as physicochemical.

As for `CS(=O)(=O)c1ccc(OP(=O)(OC[C@H]2O[C@@H](n3cc(/C=C/Br)c(=O)[nH]c3=O)C[C@@H]2O)OC[C@H]2O[C@@H](n3cc(/C=C/Br)c(=O)[nH]c3=O)C[C@@H]2O)cc1`, the MTS in data set [1] is 15 days and 24.2 days and 37.8 days. Moreover, the “Mean day appearance of lesions” value was determined as 16.7 in data set [2], 10.4 in data set [3] and 9.7 in [4]. Besides, the MCC in [5] and in [6] was over 400 µg/mL each time. Besides, the MIC in [7] was over 400 µg/mL; in [8], over 400 µg/mL; in data set [9], 70 µg/mL (≈ 79.3 µM); in [10] it was 300 µg/mL (≈ 340 µM); in data set [11] it was over 400 µg/mL; in [12], 200 µg/mL (≈ 227 µM). The MIC is over 400 µg/mL in data set [13]; over 400 µg/mL in data set [14]; 2 µg/mL (≈ 2.27 µM) in data set [15]; 2 µg/mL (≈ 2.27 µM) in [16]; 0.7 µg/mL (≈ 0.793 µM) in [17]; 0.2 µg/mL (≈ 0.227 µM) in data set [18]. Besides, the MIC in data set [19] is 0.2 µg/mL (≈ 0.227 µM); in data set [20], over 400 µg/mL; in data set [21], over 200 µg/mL; in [22], over 400 µg/mL; in [23] it was over 400 µg/mL; in data set [24] it was 150 µg/mL (≈ 170 µM). The values for the MIC in [25] and in data set [26] were 2 µg/mL (≈ 2.27 µM) and over 400 µg/mL, respectively.

For the molecule `CC(=O)O[C@H]1C[C@H](n2cc(C)c(=O)[nH]c2=O)O[C@@H]1COP(=O)(OC[C@H]1O[C@@H](n2cc(C)c(=O)[nH]c2=O)C[C@@H]1OC(C)=O)Oc1ccccc1Cl`, the pKa in [27] is 8.48.

As usually defined, the pKa is the pH at which an ionisable group is half protonated. Read a high pKa as a group that holds its proton tightly.
